From ChEMBL document CHEMBL1156741, “Development of photoaffinity probes for gamma-secretase equipped with a nitrobenzenesulfonamide-type cleavable linker” (Bioorg Med Chem Lett, 2009)
Activity calls are given as the source filed them. The rule behind the calls is not given here.

Legend:
[1] = Inhibition of gamma-secretase assessed as inhibition of Abeta42 generation at 1 uM
[2] = Inhibition of gamma-secretase assessed as inhibition of Abeta40 generation at 1 uM
[3] = target: T1, Gamma-secretase (Homo sapiens) (UniProt Q96BI3+Q9NZ42+Q8WW43+P49768+Q92542+P49810); assay: Binding affinity to gamma-secretase in human HeLa cell lysate assessed as biotinylated presenilin 1 C-terminal fragment by Western blotting in presence of 2-mercaptoethanol; assay type: cell-free
How it was run: (§1)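 Streptavidin sepharose beads carrying biotinylated proteins captured after photolabeling were treated in carbonate buffer (pH 9.2) with 2% SDS, with or without 3% 2-mercaptoethanol, for 4 h at 20 °C. Proteins were transferred to nitrocellulose and detected by western blotting with chemiluminescence.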

[4] = target: T1, Gamma-secretase (Homo sapiens); assay: Binding affinity to gamma-secretase in human HeLa cell lysate assessed as presenilin 1 C-terminal fragment photolabeling by Western blotting; assay type: cell-free
How it was run: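 CHAPSO-solubilized HeLa cell lysate (about 150 µg) was mixed with the probe and photolabeled. PS1 CTF labeling was then detected by western blotting on nitrocellulose with chemiluminescence.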

[5] = target: T1, Gamma-secretase (Homo sapiens); assay: Binding affinity to gamma-secretase in human HeLa cell lysate assessed as biotinylated presenilin 1 C-terminal fragment by Western blotting in absence of 2-mercaptoethanol; assay type: cell-free; how it was run: as §1

Row | inhibition [1] | inhibition [2] | Activity [3] | Activity [4] | Activity [5] | Compound
1 | 66.2% | 62.8% | Active | Active | inactive | C[C@H](NC(=O)[C@@H](NC(=O)Cc1cc(F)cc(F)c1)c1ccccc1)C(=O)NCc1ccc(C(=O)c2ccc(CNCCCCCCCC(=O)NCCCN(C)S(=O)(=O)c3ccc(C(=O)NCCCCCC(=O)CCCC[C@@H]4SC[C@@H]5NC(=O)N[C@@H]54)cc3[N+](=O)[O-])cc2)cc1
2 | 76.3% | 77.4% | – | – | – | C[C@H](NC(=O)Cc1cc(F)cc(F)c1)C(=O)N[C@H](C(=O)OC(C)(C)C)c1ccccc1
3 | 60.2% | 54.9% | – | Active | – | C[C@H](NC(=O)[C@@H](NC(=O)Cc1cc(F)cc(F)c1)c1ccccc1)C(=O)NCc1ccc(C(=O)c2ccc(CNCCCCCC(=O)NCCCN(C)S(=O)(=O)c3ccc(C(=O)NCCCCCC(=O)CCCC[C@@H]4SC[C@@H]5NC(=O)N[C@@H]54)cc3[N+](=O)[O-])cc2)cc1
4 | 89.3% | 62.3% | – | Active | – | C[C@H](NC(=O)[C@@H](NC(=O)Cc1cc(F)cc(F)c1)c1ccccc1)C(=O)NCc1ccc(C(=O)c2ccc(CNCCCCCCCC(=O)NCCCCCCCN(C)S(=O)(=O)c3ccc(C(=O)NCCCCCC(=O)CCCC[C@@H]4SC[C@@H]5NC(=O)N[C@@H]54)cc3[N+](=O)[O-])cc2)cc1
5 | 77% | 81.9% | – | Active | – | C[C@H](NC(=O)[C@@H](NC(=O)Cc1cc(F)cc(F)c1)c1ccccc1)C(=O)NCc1ccc(C(=O)c2ccc(CNCC(=O)NCCCCCCCN(C)S(=O)(=O)c3ccc(C(=O)NCCCCCC(=O)CCCC[C@@H]4SC[C@@H]5NC(=O)N[C@@H]54)cc3[N+](=O)[O-])cc2)cc1
6 | 59.3% | 78.2% | – | Active | – | C[C@H](NC(=O)[C@@H](NC(=O)Cc1cc(F)cc(F)c1)c1ccccc1)C(=O)NCc1ccc(C(=O)c2ccc(CNCCCCCC(=O)NCCCCCCCN(C)S(=O)(=O)c3ccc(C(=O)NCCCCCC(=O)CCCC[C@@H]4SC[C@@H]5NC(=O)N[C@@H]54)cc3[N+](=O)[O-])cc2)cc1
